Calls of active or inactive are those of the source. Rule as the data show it, unless noted: active = inhibition above about 31%; inactive = the rest.

One may read the viability as a read-out of living cells in per cent, often relative to untreated cells. What is called inhibition is the change of the read-out against control, counted positive when it falls.

Assay [1] in a line: HUVEC growth inhibition – cell-based, human, primary screen (AID 575;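 active = viability at or below 30% in both replicate assays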;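 also: 100% = median of untreated cell wells with 0.1% DMSO on each plate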). Particulars: HUVEC proliferation, CellTiter-Glo luminescence, 72 h; at 10 µM; stronger effect = lower value. Summed up:
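material = primary HUVEC, no more than 12 passages | input = 1250 cells per well | controls = vehicle and MePR control wells | measured by = CTG luminescence | times = 72 h compound incubation | format = collagen-coated 384-well format | read-out = % viability vs DMSO wells | doses = single 10 µM dose, 0.1% DMSO, from 5x medium stock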
Background: In ATP-based viability assays light output follows the ATP content of the culture.

Assay [2] can be described thus: H69AR cell proliferation blockers – human, duplicate replicates, primary screen (AID 580;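 active = viability at or under a set limit in both replicates, limit being median viability minus 3 SD, cut at about 48% in these data, passing the limit was not always enough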;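 also: 100% = mean luminescence of untreated wells and 0% = no signal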). The following applies: H69AR lung tumor cells viability, ATP luminescence, 72 h; at 10 µM; stronger effect = lower value.
The nature of assay [3]: MRP1 drug-resistance reversers in H69AR cells – cell-based, doxorubicin co-treatment, pilot screen (AID 601;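 active = viability loss from added drug above about 55%, and viability with drug at most 40%, in both replicates, limit read from the data, passing the limit was not always enough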). The following applies: CellTiter-Glo, 72 h, at 10 µM; for differential viability (reversal): stronger effect = higher value.
Assay [4] can be described thus: yeast transport mutant growth inhibition pilot in 384-well plates, post-Golgi transport modulator project (AID 636). Particulars: absorbance 615 nm, about 18 h, stronger effect = higher value.
Assay [5] in a line: growth suppression of yeast trafficking mutant, preliminary HTS, modulators of trafficking downstream of Golgi apparatus project, 1536-format plate, OD 615 nm (AID 637; in the data active = inhibition above about 30%). Particulars: yeast transport mutant growth, absorbance 615 nm, 18 h; stronger effect = higher value.
Where [6] appears, read: H69AR cells + 2 uM doxorubicin, measured here: viability with 2 uM doxorubicin, stronger effect = lower value.
The mark [7] stands for this setting: H69AR cells, compound alone cytotoxicity.

On to `Cc1cccnc1NC(=O)CCCN1C(=O)c2ccccc2C1=O`, for which the viability in assay [1] was 114% (inactive); in assay [2], 94.7% (inactive); in assay [3] (setting [6]), 90%; in assay [3] (setting [7]), 94.7%. In addition, in assay [3] (H69AR cells + 2 uM doxorubicin), the differential viability (reversal) is 4.67% (inactive). Also, the values for the inhibition in assay [4] and in assay [5] were -6.13% (inactive) and 3.97% (inactive), respectively.

Regarding `CCN(CC)CCN1C(=O)C(O)=C(C(=O)c2cccs2)C1c1ccc(C)o1` (stereo not given), the viability in assay [1] is 98.7% (inactive); in assay [2], 98.6% (inactive); in assay [3] (setting [6]), 93.6%; in assay [3] (setting [7]), 98.6%. For the same compound, the differential viability (reversal) in assay [3] (H69AR cells + 2 uM doxorubicin) is 5.08% (inactive). In addition, the values for the inhibition in assay [4] and in assay [5] were -4.13% (inactive) and -1.11% (inactive), respectively.

Take `Cc1nnc(SCC(=O)Nc2nccs2)s1`: the viability in assay [1] is 95.7% (inactive); in assay [2], 93% (inactive); in assay [3] (setting [6]) it was 91.3%; in assay [3] (setting [7]), 93%. In addition, the differential viability (reversal) in assay [3] (H69AR cells + 2 uM doxorubicin) is 1.75% (inactive). For the same compound, the inhibition in assay [4] is -6.67% (inactive); in assay [5], -2.22% (inactive).

With `CCc1ccc(NC(=O)c2cccnc2)cc1`, the viability in assay [1] is 95.9% (inactive); in assay [2], 105% (inactive); in assay [3] (setting [6]), 81.7%; in assay [3] (setting [7]) it was 105%. Further, the differential viability (reversal) in assay [3] (H69AR cells + 2 uM doxorubicin) was 23.7% (inactive). Besides, the figures for the inhibition in assay [4] and in assay [5] were -7.2% (inactive) and -3.02% (inactive), respectively.

`O=C1C2C3C=CC(C3)C2C(=O)N1CNc1ccc(O)cc1` (stereo not given): the viability in assay [1] was 93.7% (inactive); in assay [2], 90.7% (inactive); in assay [3] (setting [6]) it was 102%; in assay [3] (setting [7]), 90.7%. Moreover, the differential viability (reversal) in assay [3] (H69AR cells + 2 uM doxorubicin) was -11.8% (inactive). Moreover, the results for the inhibition in assay [4] and in assay [5] were 0.13% (inactive) and -4.6% (inactive), respectively.

For `O=C(Cc1cccs1)NCc1ccc(F)cc1`, the viability in assay [1] is 98% (inactive); in assay [2] it was 99.6% (inactive); in assay [3] (setting [6]), 94.4%; in assay [3] (setting [7]), 99.6%. Further, the differential viability (reversal) in assay [3] (H69AR cells + 2 uM doxorubicin) is 5.21% (inactive). Further, the inhibition is -3.6% (inactive) in assay [4] and 3.33% (inactive) in assay [5].

On to `COC(=O)c1cccc(NC(=O)CSc2nnc(COc3ccccc3)n2C)c1`, for which the viability in assay [1] is 102% (inactive); in assay [2] it was 101% (inactive); in assay [3] (setting [6]) it was 87%; in assay [3] (setting [7]) it was 101%. Further, in assay [3] (H69AR cells + 2 uM doxorubicin), the differential viability (reversal) was 13.7% (inactive). The inhibition in assay [4] was -4.27% (inactive); in assay [5], 2.22% (inactive).

Turning to `Cc1nc(SCC(=O)NCc2ccco2)c2c(C)c(C)sc2n1`, the viability in assay [1] was 81.7% (inactive); in assay [2] it was 86.6% (inactive); in assay [3] (setting [6]) it was 71.4%; in assay [3] (setting [7]), 86.6%. Further, the differential viability (reversal) in assay [3] (H69AR cells + 2 uM doxorubicin) was 15.1% (inactive). Also, the inhibition in assay [4] was -2.86% (inactive); in assay [5], -0.79% (inactive).

Regarding `O=C(Cc1ccsc1-c1ccccc1)NO`, the viability in assay [1] is 72.8% (inactive); in assay [2] it was 1.73% (active); in assay [3] (setting [6]), 1.39%; in assay [3] (setting [7]), 1.73%. In assay [3] (H69AR cells + 2 uM doxorubicin), the differential viability (reversal) is 0.35% (inactive). Besides, the inhibition in assay [4] was -3.82% (inactive); in assay [5] it was 4.29% (inactive).

As to `CC1CCN(c2nc3c(c(=O)n(C)c(=O)n3C)n2Cc2ccccc2)CC1`, the viability in assay [1] is 79.2% (inactive); in assay [2] it was 88.1% (inactive); in assay [3] (setting [6]), 47%; in assay [3] (setting [7]), 88.1%. Moreover, the differential viability (reversal) in assay [3] (H69AR cells + 2 uM doxorubicin) was 41.1% (inactive). The inhibition was -2.27% (inactive) in assay [4] and 21.6% (inactive) in assay [5].

In the case of `CCC(=O)c1ccc(OCC(=O)N2CCc3cc(OC)c(OC)cc3C2)cc1`, the viability in assay [1] is 101% (inactive); in assay [2], 82.9% (inactive); in assay [3] (setting [6]) it was 94.1%; in assay [3] (setting [7]) it was 82.9%. Moreover, the differential viability (reversal) in assay [3] (H69AR cells + 2 uM doxorubicin) was -11.2% (inactive). Also, the inhibition in assay [4] was -2.34% (inactive); in assay [5], -4.6% (inactive).

With `COc1ccc(S(=O)(=O)NC(C)C(=O)Nc2cccc(C(C)=O)c2)cc1` (stereo not given), the viability in assay [1] was 114% (inactive); in assay [2] it was 98.1% (inactive); in assay [3] (setting [6]) it was 88.9%; in assay [3] (setting [7]), 98.1%. For the same compound, the differential viability (reversal) in assay [3] (H69AR cells + 2 uM doxorubicin) was 9.17% (inactive). In addition, the inhibition is -4.8% (inactive) in assay [4] and 0.16% (inactive) in assay [5].

Take `O=C1CC(C(=O)Nc2ccc(Br)cc2)C2(CCCC2)O1` (stereo not given): the viability is 109% (inactive) in assay [1], 101% (inactive) in assay [2], 93.1% in assay [3] (setting [6]) and 101% in assay [3] (setting [7]). Besides, the differential viability (reversal) in assay [3] (H69AR cells + 2 uM doxorubicin) was 8.19% (inactive). Also, the inhibition is -4% (inactive) in assay [4] and -1.75% (inactive) in assay [5].

In the case of `CCN(CC(=O)Nc1c(C(=O)OC)[nH]c2ccccc12)c1ccc2c(c1)OCO2`, the viability is 67.8% (inactive) in assay [1], 72% (inactive) in assay [2], 78.8% in assay [3] (setting [6]) and 72% in assay [3] (setting [7]). Moreover, the differential viability (reversal) in assay [3] (H69AR cells + 2 uM doxorubicin) is -6.82% (inactive). For the same compound, the inhibition in assay [4] is -5.2% (inactive); in assay [5], -2.22% (inactive).

`Nc1nc2ccccc2n1/N=C/c1ccc(Br)cc1`: the viability in assay [1] is 72.4% (inactive); in assay [2] it was 86.8% (inactive); in assay [3] (setting [6]), 82.8%; in assay [3] (setting [7]) it was 86.8%. In addition, the differential viability (reversal) in assay [3] (H69AR cells + 2 uM doxorubicin) is 4.02% (inactive). For the same compound, the inhibition in assay [4] was -3.95% (inactive); in assay [5] it was 8.57% (inactive).

Take `CC(=O)Nc1ccc(S(=O)(=O)N2CCN(Cc3ccncc3)CC2)cc1`: the viability was 90.7% (inactive) in assay [1], 109% (inactive) in assay [2], 90.5% in assay [3] (setting [6]) and 109% in assay [3] (setting [7]). For the same compound, in assay [3] (H69AR cells + 2 uM doxorubicin), the differential viability (reversal) is 18.1% (inactive). The inhibition in assay [4] is -5.13% (inactive); in assay [5], 1.59% (inactive).

With `O=C(c1cnn2c1NC(c1ccco1)CC2C(F)(F)F)N1CCN(c2cccc(Cl)c2)CC1` (stereo not given), the viability was 48.7% (inactive) in assay [1], 9.38% (active) in assay [2], 70.8% in assay [3] (setting [6]) and 9.38% in assay [3] (setting [7]). The differential viability (reversal) in assay [3] (H69AR cells + 2 uM doxorubicin) was -61.4% (inactive). Besides, the inhibition in assay [4] is -6% (inactive); in assay [5], -2.22% (inactive).

On to `Cc1ccc(-c2[nH]nc3c2C(c2ccoc2)C(C#N)=C(N)O3)cc1C` (stereo not given), for which the viability in assay [1] was 90.2% (inactive); in assay [2], 86.7% (inactive); in assay [3] (setting [6]), 86%; in assay [3] (setting [7]), 86.7%. In addition, the differential viability (reversal) in assay [3] (H69AR cells + 2 uM doxorubicin) is 0.74% (inactive). Moreover, the inhibition was -1.45% (inactive) in assay [4] and -1.27% (inactive) in assay [5].

On to `O=C(O)c1ccccc1S`, for which the viability in assay [1] was 84.4% (inactive); in assay [2], 74.7% (inactive); in assay [3] (setting [6]) it was 67.8%; in assay [3] (setting [7]), 74.7%. Besides, the differential viability (reversal) in assay [3] (H69AR cells + 2 uM doxorubicin) was 6.9% (inactive). Further, the results for the inhibition in assay [4] and in assay [5] were -2.34% (inactive) and 3.5% (inactive), respectively.

Take `CC(Sc1nnc(-c2cc3ccccc3o2)n1-c1ccccc1)C(=O)O` (stereo not given): the viability is 90.9% (inactive) in assay [1], 95.1% (inactive) in assay [2], 93.5% in assay [3] (setting [6]) and 95.1% in assay [3] (setting [7]). Further, in assay [3] (H69AR cells + 2 uM doxorubicin), the differential viability (reversal) was 1.61% (inactive). The inhibition in assay [4] was -5.84% (inactive); in assay [5] it was 2.38% (inactive).

The record behind these values is PubChem BioAssay.
